Source: ChEMBL document CHEMBL3525900, “Pharmacokinetics, distribution, and metabolism of [14C]sunitinib in rats, monkeys, and humans” (Drug Metab Dispos, 2012)

Columns and labels:
[1] = system: Lung; experiment: Drug concentration in female albino rat lung assessed as radioactivity per gram of tissue at 20 mg/kg administered as single dose via gastric gavage measured after 6 hrs by autoradiographic analysis; assay type: ADME, organism-based; parameters: dose 20 mg/kg, dosed compound name [14C]Sunitinib; settings: in vivo, po
Summary of the method: (§1)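 Sprague Dawley albino rats, ca 7-8 weeks old, dosed once by gastric gavage with [14C]sunitinib L-malate (15 mg freebase/kg, 100 µCi/kg). One male and one female killed by CO2 at 3, 6, 24, 72 and 168 h. Carcasses frozen in solid CO2/hexane, embedded and cut into 30 µm sagittal sections, then freeze-dried. Radioactivity quantified by whole-body autoradiography against standards by regression, background subtracted.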

[2] = Drug concentration in male albino rat bone marrow assessed as radioactivity per gram of tissue at 20 mg/kg administered as single dose via gastric gavage measured after 24 hrs by autoradiographic analysis; assay type: ADME, organism-based; parameters: dose 20 mg/kg, dosed compound name [14C]Sunitinib; settings: in vivo, po
[3] = Drug concentration in male albino rat testis assessed as radioactivity per gram of tissue at 20 mg/kg administered as single dose via gastric gavage measured after 6 hrs by autoradiographic analysis; assay type: ADME, organism-based; parameters: dose 20 mg/kg, dosed compound name [14C]Sunitinib; settings: in vivo, po
[4] = system: Homo sapiens; experiment: Tmax as total radioactivity in human plasma at 50 mg, po administered as single dose measured up to 24 hrs by LC/MS/MS analysis; assay type: ADME, organism-based; parameters: dosed compound name [14C]Sunitinib; settings: in vivo
[5] = Drug concentration in female Lister Hooded pigmented rat preputial gland assessed as radioactivity per gram of tissue at 20 mg/kg administered as single dose via gastric gavage measured after 24 hrs by autoradiographic analysis; assay type: ADME, organism-based; parameters: dose 20 mg/kg, dosed compound name [14C]Sunitinib; settings: in vivo, po
Summary of the method: (§2)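 Lister Hooded (pigmented) rats, ca 7-8 weeks old, acclimated 7 days, given [14C]sunitinib L-malate by gastric gavage at 20 mg/kg (15 mg freebase/kg, 100 µCi/kg). One male and one female killed by CO2 at 24, 72, 168 and 336 h. Carcasses frozen in solid CO2/hexane and embedded in frozen cellulose. 30 µm sagittal cryosections were freeze-dried. Tissue radioactivity measured by quantitative whole-body autoradiography against calibration standards, with background subtracted.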

[6] = system: Spleen; experiment: Drug concentration in male albino rat spleen assessed as radioactivity per gram of tissue at 20 mg/kg administered as single dose via gastric gavage measured after 3 hrs by autoradiographic analysis; assay type: ADME, organism-based; parameters: dose 20 mg/kg, dosed compound name [14C]Sunitinib; settings: in vivo, po
[7] = Drug concentration in male Lister Hooded pigmented rat bone marrow assessed as radioactivity per gram of tissue at 20 mg/kg administered as single dose via gastric gavage measured after 168 hrs by autoradiographic analysis; assay type: ADME, organism-based; parameters: dose 20 mg/kg, dosed compound name [14C]Sunitinib; settings: in vivo, po
[8] = Drug concentration in female albino rat uveal tract assessed as radioactivity per gram of tissue at 20 mg/kg administered as single dose via gastric gavage measured after 3 hrs by autoradiographic analysis; assay type: ADME, organism-based; parameters: dose 20 mg/kg, dosed compound name [14C]Sunitinib; settings: in vivo, po
[9] = Drug concentration in male Lister Hooded pigmented rat eye assessed as radioactivity per gram of tissue at 20 mg/kg administered as single dose via gastric gavage measured after 24 hrs by autoradiographic analysis; assay type: ADME, organism-based; parameters: dose 20 mg/kg, dosed compound name [14C]Sunitinib; settings: in vivo, po
[10] = system: Pancreas; experiment: Drug concentration in male Lister Hooded pigmented rat pancreas assessed as radioactivity per gram of tissue at 20 mg/kg administered as single dose via gastric gavage measured after 168 hrs by autoradiographic analysis; assay type: ADME, organism-based; parameters: dose 20 mg/kg, dosed compound name [14C]Sunitinib; settings: in vivo, po
[11] = Drug concentration in male albino rat skeletal muscle assessed as radioactivity per gram of tissue at 20 mg/kg administered as single dose via gastric gavage measured after 3 hrs by autoradiographic analysis; assay type: ADME, organism-based; parameters: dose 20 mg/kg, dosed compound name [14C]Sunitinib; settings: in vivo, po
[12] = system: Spleen; experiment: Drug concentration in male Lister Hooded pigmented rat spleen assessed as radioactivity per gram of tissue at 20 mg/kg administered as single dose via gastric gavage measured after 168 hrs by autoradiographic analysis; assay type: ADME, organism-based; parameters: dose 20 mg/kg, dosed compound name [14C]Sunitinib; settings: in vivo, po
[13] = Drug concentration in female albino rat bone marrow assessed as radioactivity per gram of tissue at 20 mg/kg administered as single dose via gastric gavage measured after 72 hrs by autoradiographic analysis; assay type: ADME, organism-based; parameters: dose 20 mg/kg, dosed compound name [14C]Sunitinib; settings: in vivo, po
Summary of the method: (§3)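 Sprague Dawley (albino) rats, ca 7-8 weeks old, received a single gastric-gavage dose of [14C]sunitinib L-malate at 20 mg/kg (15 mg freebase/kg, 100 µCi/kg). One animal per sex killed by CO2 at 3, 6, 24, 72 and 168 h, then frozen in CO2/hexane. 30 µm sagittal sections were cut and freeze-dried. Radioactivity per gram quantified by whole-body autoradiography using regression against standards. LOQ 0.04–0.06 µg freebase equiv/g.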

[14] = system: Adrenal; experiment: Drug concentration in female albino rat adrenal assessed as radioactivity per gram of tissue at 20 mg/kg administered as single dose via gastric gavage measured after 168 hrs by autoradiographic analysis; assay type: ADME, organism-based; parameters: dose 20 mg/kg, dosed compound name [14C]Sunitinib; settings: in vivo, po; summary of the method: as §3
[15] = Drug concentration in female Lister Hooded pigmented rat eye assessed as radioactivity per gram of tissue at 20 mg/kg administered as single dose via gastric gavage measured after 24 hrs by autoradiographic analysis; assay type: ADME, organism-based; parameters: dose 20 mg/kg, dosed compound name [14C]Sunitinib; settings: in vivo, po; summary of the method: as §2
[16] = Drug concentration in female albino rat bone marrow assessed as radioactivity per gram of tissue at 20 mg/kg administered as single dose via gastric gavage measured after 6 hrs by autoradiographic analysis; assay type: ADME, organism-based; parameters: dose 20 mg/kg, dosed compound name [14C]Sunitinib; settings: in vivo, po; summary of the method: as §3
[17] = system: Liver; experiment: Drug concentration in male Lister Hooded pigmented rat liver assessed as radioactivity per gram of tissue at 20 mg/kg administered as single dose via gastric gavage measured after 24 hrs by autoradiographic analysis; assay type: ADME, organism-based; parameters: dose 20 mg/kg, dosed compound name [14C]Sunitinib; settings: in vivo, po
[18] = system: Brain; experiment: Drug concentration in male albino rat brain assessed as radioactivity per gram of tissue at 20 mg/kg administered as single dose via gastric gavage measured after 72 hrs by autoradiographic analysis; assay type: ADME, organism-based; parameters: dose 20 mg/kg, dosed compound name [14C]Sunitinib; settings: in vivo, po
[19] = system: Heart; experiment: Drug concentration in male albino rat heart assessed as radioactivity per gram of tissue at 20 mg/kg administered as single dose via gastric gavage measured after 3 hrs by autoradiographic analysis; assay type: ADME, organism-based; parameters: dose 20 mg/kg, dosed compound name [14C]Sunitinib; settings: in vivo, po
[20] = system: Spinal cord; experiment: Drug concentration in male albino rat spinal cord assessed as radioactivity per gram of tissue at 20 mg/kg administered as single dose via gastric gavage measured after 6 hrs by autoradiographic analysis; assay type: ADME, organism-based; parameters: dose 20 mg/kg, dosed compound name [14C]Sunitinib; settings: in vivo, po
[21] = Drug concentration in male albino rat uveal tract assessed as radioactivity per gram of tissue at 20 mg/kg administered as single dose via gastric gavage measured after 3 hrs by autoradiographic analysis; assay type: ADME, organism-based; parameters: dose 20 mg/kg, dosed compound name [14C]Sunitinib; settings: in vivo, po
[22] = Drug concentration in male albino rat uveal tract assessed as radioactivity per gram of tissue at 20 mg/kg administered as single dose via gastric gavage measured after 24 hrs by autoradiographic analysis; assay type: ADME, organism-based; parameters: dose 20 mg/kg, dosed compound name [14C]Sunitinib; settings: in vivo, po
[23] = Drug concentration in male Lister Hooded pigmented rat bladder assessed as radioactivity per gram of tissue at 20 mg/kg administered as single dose via gastric gavage measured after 168 hrs by autoradiographic analysis; assay type: ADME, organism-based, Urinary bladder; parameters: dose 20 mg/kg, dosed compound name [14C]Sunitinib; settings: in vivo, po
[24] = Drug concentration in female albino rat skeletal muscle assessed as radioactivity per gram of tissue at 20 mg/kg administered as single dose via gastric gavage measured after 3 hrs by autoradiographic analysis; assay type: ADME, organism-based; parameters: dose 20 mg/kg, dosed compound name [14C]Sunitinib; settings: in vivo, po
[25] = Drug concentration in male albino rat testis assessed as radioactivity per gram of tissue at 20 mg/kg administered as single dose via gastric gavage measured after 3 hrs by autoradiographic analysis; assay type: ADME, organism-based; parameters: dose 20 mg/kg, dosed compound name [14C]Sunitinib; settings: in vivo, po
[26] = Drug concentration in male Lister Hooded pigmented rat preputial gland assessed as radioactivity per gram of tissue at 20 mg/kg administered as single dose via gastric gavage measured after 168 hrs by autoradiographic analysis; assay type: ADME, organism-based; parameters: dose 20 mg/kg, dosed compound name [14C]Sunitinib; settings: in vivo, po
[27] = Drug concentration in female albino rat bladder assessed as radioactivity per gram of tissue at 20 mg/kg administered as single dose via gastric gavage measured after 24 hrs by autoradiographic analysis; assay type: ADME, organism-based, Urinary bladder; parameters: dose 20 mg/kg, dosed compound name [14C]Sunitinib; settings: in vivo, po; summary of the method: as §3
[28] = Drug concentration in male albino rat bladder assessed as radioactivity per gram of tissue at 20 mg/kg administered as single dose via gastric gavage measured after 6 hrs by autoradiographic analysis; assay type: ADME, organism-based, Urinary bladder; parameters: dose 20 mg/kg, dosed compound name [14C]Sunitinib; settings: in vivo, po
[29] = system: Large intestine; experiment: Drug concentration in female albino rat large intestine assessed as radioactivity per gram of tissue at 20 mg/kg administered as single dose via gastric gavage measured after 72 hrs by autoradiographic analysis; assay type: ADME, organism-based; parameters: dose 20 mg/kg, dosed compound name [14C]Sunitinib; settings: in vivo, po; summary of the method: as §1
[30] = Drug concentration in male albino rat bone marrow assessed as radioactivity per gram of tissue at 20 mg/kg administered as single dose via gastric gavage measured after 3 hrs by autoradiographic analysis; assay type: ADME, organism-based; parameters: dose 20 mg/kg, dosed compound name [14C]Sunitinib; settings: in vivo, po

CCN(CC)CCNC(=O)c1c(C)[nH]c(/[14CH]=C2\C(=O)Nc3ccc(F)cc32)c1C.O=C(O)C[C@H](O)C(=O)O
Radiolabel recovery [1]: 16.19 ugequiv
Radiolabel recovery [2]: 0.38 ugequiv
Radiolabel recovery [3]: 0.9 ugequiv
Tmax [4]: 8 h
Radiolabel recovery [5]: 4.5 ugequiv
Radiolabel recovery [6]: 20.52 ugequiv
Radiolabel recovery [7]: 0.06 ugequiv
Radiolabel recovery [8]: 5.07 ugequiv
Radiolabel recovery [9]: 7.8 ugequiv
Radiolabel recovery [10]: 0.06 ugequiv
Radiolabel recovery [11]: 2.92 ugequiv
Radiolabel recovery [12]: 0.06 ugequiv
Radiolabel recovery [13]: 0.1 ugequiv
Radiolabel recovery [14]: 0.33 ugequiv
Radiolabel recovery [15]: 31.8 ugequiv
Radiolabel recovery [16]: 7.51 ugequiv
Radiolabel recovery [17]: 2.09 ugequiv
Radiolabel recovery [18]: 0.07 ugequiv
Radiolabel recovery [19]: 5.58 ugequiv
Radiolabel recovery [20]: 0.29 ugequiv
Radiolabel recovery [21]: 2.63 ugequiv
Radiolabel recovery [22]: 0.13 ugequiv
Radiolabel recovery [23]: 0.06 ugequiv
Radiolabel recovery [24]: 3.97 ugequiv
Radiolabel recovery [25]: 0.79 ugequiv
Radiolabel recovery [26]: 0.06 ugequiv
Radiolabel recovery [27]: 0.54 ugequiv
Radiolabel recovery [28]: 2.56 ugequiv
Radiolabel recovery [29]: 0.09 ugequiv
Radiolabel recovery [30]: 7.55 ugequiv
